# Assay results from ChEMBL document CHEMBL1123612, “Studies on histamine H2 receptor antagonists. 2. Synthesis and pharmacological activities of N-sulfamoyl and N-sulfonyl amidine derivatives” (1987).
# How the values were obtained:
# [1] = target: Histamine H2 receptor (Cavia porcellus) (UniProt P47747); test: Histamine H2 receptor antagonist activity (chronotropic response to histamine) in guinea pig right atrium; assay type: functional, tissue-based; conditions: Cardiac atrium
# Summary of the method: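 Spontaneously beating atrium; rate recorded via force-displacement transducer. Test compound added 10 min before histamine (5 × 10⁻⁶ M), three to four concentrations per compound. Percent inhibition of the histamine-induced rate increase plotted against log concentration; 50% inhibitory dose read from the dose-response curve (means ± SE).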
# Canis familiaris [2] = test: (§1) Reduction in gastric acid secretion under histamine[160 ug/(kg h)] stimulation in anesthetized dogs after intravenous administration; assay type: functional; conditions: Canis lupus familiaris, Stomach
# Summary of the method: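 Fasted (24 h) mongrel dogs, 8-10 kg, anesthetized with iv pentobarbital (30 mg/kg). Gastric juice acidity titrated with 0.05 N NaOH. Percent inhibition per dose taken from predrug acid output versus minimum output, usually reached within 45 min of dosing. ED50 read from semilog plot of inhibition against dose; two to four dogs per compound.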
# Canis familiaris [3] = test: as §1; conditions: Canis lupus familiaris, Stomach
# Sequence of Histamine H2 receptor (Cavia porcellus) (P47747 whole entry): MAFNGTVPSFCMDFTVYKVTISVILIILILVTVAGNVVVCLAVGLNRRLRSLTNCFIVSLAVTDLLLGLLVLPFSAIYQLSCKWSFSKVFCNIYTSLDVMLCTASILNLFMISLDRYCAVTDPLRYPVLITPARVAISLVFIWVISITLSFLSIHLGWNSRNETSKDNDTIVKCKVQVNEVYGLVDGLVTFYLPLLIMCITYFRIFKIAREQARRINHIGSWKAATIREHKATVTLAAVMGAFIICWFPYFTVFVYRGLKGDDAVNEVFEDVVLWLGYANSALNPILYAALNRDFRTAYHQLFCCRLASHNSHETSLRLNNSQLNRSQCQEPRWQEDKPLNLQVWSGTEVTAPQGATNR
SMILES,ED50 [1],ED50 (Canis familiaris [2]),ED50 (Canis familiaris [3])
N=C(N)Nc1nc(CSCCC(=N)NS(N)(=O)=O)no1,> 100000 nM,–,–
CN(C)Cc1ccc(CSCCC(=N)NS(N)(=O)=O)o1,17000 nM,–,–
N=C(N)Nc1nc(CCCCC(=N)NS(=O)(=O)NC2CCCCC2)cs1,1300 nM,–,–
CCS(=O)(=O)NC(=N)CCCCc1csc(N=C(N)N)n1,600 nM,0.0244 mg/kg,–
N=C(N)Nc1nc(CSCCC(=N)NNS(=O)(=O)c2ccccc2)cs1,8300 nM,–,–
C/N=C(\N)Nc1nc(CSCCC(=N)NS(N)(=O)=O)cs1,480 nM,0.0518 mg/kg,–
CS(=O)(=O)NC(=N)CCSCc1csc(N=C(N)N)n1,510 nM,–,–
N=C(N)Nc1nc(CCCCC(=N)NS(=O)(=O)c2ccc(N)cc2)cs1,350 nM,0.0101 mg/kg,–
NC(N)=Nc1nc(CSCC/C(N)=N/S(N)(=O)=O)cs1 [FAMOTIDINE],270 nM,0.0087 mg/kg,–
CN/C(=N\CCSCc1nc[nH]c1C)NC#N [CIMETIDINE],2700 nM,–,0.33 mg/kg
N=C(N)Nc1nc(CCCCC(=N)NS(N)(=O)=O)cs1,230 nM,0.0089 mg/kg,–
N=C(CCCOc1cccc(CN2CCCCC2)c1)NS(N)(=O)=O,1400 nM,–,–
N=C(N)Nc1nc(CSCCC(=N)NS(=O)(=O)c2ccccc2)cs1,700 nM,0.0568 mg/kg,–
N=C(N)Nc1nc(CCCCC(=N)NNS(=O)(=O)c2ccccc2)cs1,23000 nM,–,–
N=C(N)Nc1nc(CSCCC(=N)NS(=O)(=O)c2ccc(N)cc2)cs1,450 nM,0.03 mg/kg,–
CN(C)Nc1nc(CSCCC(=N)NS(N)(=O)=O)cs1,> 100000 nM,–,–
CCCNS(=O)(=O)NC(=N)CCCCc1csc(N=C(N)N)n1,560 nM,0.0266 mg/kg,–
Cc1[nH]cnc1CSCCC(=N)NS(N)(=O)=O,> 100000 nM,–,–
N=C(CCSCc1ccccn1)NS(N)(=O)=O,> 100000 nM,–,–
CNS(=O)(=O)NC(=N)CCSCc1csc(N=C(N)N)n1,860 nM,0.0366 mg/kg,–
N=C(N)Nc1nc(CCCCC(=N)NS(=O)(=O)c2ccccc2)cs1,580 nM,0.0194 mg/kg,–
N=C(N)Nc1nc(C[S+]([O-])CCC(=N)NS(N)(=O)=O)cs1 (configuration not stated),73000 nM,–,–
CN(C)S(=O)(=O)NC(=N)CCSCc1csc(N=C(N)N)n1.O=C(O)/C=C\C(=O)O,1400 nM,0.277 mg/kg,–
N=C(N)Nc1nc(CSCCC(=N)NS(=O)(=O)NCc2ccccc2)cs1,1100 nM,0.0396 mg/kg,–
